Measurements from ChEMBL document CHEMBL1145936, “Rational design of an indolebutanoic acid derivative as a novel aldose reductase inhibitor based on docking and 3D QSAR studies of phenethylamine derivatives” (J Med Chem, 2003).

target: Aldo-keto reductase family 1 member B1 (Sus scrofa, UniProt P80276); experiment: Inhibition of pig kidney aldose reductase (ALR2)
Method in brief: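 Enzyme prepared from pig kidney and assayed in vitro following a previously published method. Inhibition read spectrophotometrically at 340 nm; IC50 values reported. Tolrestat served as positive control.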

SMILES | IC50
O=C(O)CCC(=O)NCCc1ccc(F)cc1 | 94 µM
O=C(O)/C=C/C(=O)NCc1ccccc1 | 150 µM
COc1ccc(CCNC(=O)CCC(=O)O)cc1 | 170 µM
O=C(O)CCCC(=O)NCCc1ccc(Br)cc1 | 110 µM
CCCCCCCCCC(=O)NCCc1ccc(O)cc1 | 110 µM
COc1ccc(CCNC(=O)c2ccccc2C(=O)O)cc1 | 177 µM
O=C(O)c1ccccc1C(=O)NCCc1ccccc1 | 88 µM
O=C(O)CCC(=O)Nc1ccccc1 | 192 µM
O=C(O)CCC(=O)NCCc1ccc(Br)cc1 | 94 µM
O=C(O)c1ccccc1C(=O)NCCc1ccc(O)cc1 | 340 µM
O=C(O)CCCC(=O)NCc1ccccc1 | 133 µM
COc1cc(C(=O)NCCc2ccc(O)cc2)cc(OC)c1OC | 100 µM
O=C(O)c1ccccc1C(=O)N1CCc2ccccc21 | 95 µM
O=C(O)c1ccccc1C(=O)NCCc1ccc(F)cc1 | 88 µM
O=C(O)CCC(=O)NCCc1ccc(Cl)cc1 | 99 µM
COc1ccc(CCNC(=O)/C=C/C(=O)O)cc1 | 155 µM
O=C(O)CCCC(=O)NCCc1ccccc1 | 104 µM
O=C(O)/C=C/C(=O)Nc1ccccc1 | 182 µM
O=C(O)/C=C/C(=O)N1CCc2ccccc21 | 40 µM
COc1ccc(CCNC(=O)CCCC(=O)O)cc1 | 185 µM
O=C(O)CCC(=O)n1ccc2ccccc21 | 24 µM
CCCCCCCC(=O)NCCc1ccc(O)cc1 | 120 µM
COc1ccc2c(C(=S)N(C)CC(=O)O)cccc2c1C(F)(F)F [TOLRESTAT] | 16 µM

The remaining compounds from weak to strong by IC50, led by results:

IC50 | SMILES
1800 µM | CCC(C)C(=O)NCCc1ccc(O)cc1 (stereo not drawn)
440 µM | O=C(O)CCCC(=O)Nc1ccccc1
390 µM | O=C(O)CCC(=O)NCCc1ccc(O)cc1
227 µM | O=C(O)c1ccccc1C(=O)Nc1ccccc1
203 µM | O=C(O)c1ccccc1C(=O)NCCc1ccc(Cl)cc1
180 µM | O=C(O)c1ccccc1C(=O)NCc1ccccc1
160 µM | CC(=O)NCCc1ccc(O)cc1
160 µM | O=C(NCCc1ccc(O)cc1)c1ccccc1
154 µM | O=C(O)CCCC(=O)NCCc1ccc(Cl)cc1
150 µM | CCCCCCCCCCCCCCCC(=O)NCCc1ccc(O)cc1
141 µM | O=C(O)CCC(=O)NCc1ccccc1
130 µM | CCCCC(=O)NCCc1ccc(O)cc1
112 µM | O=C(O)/C=C/C(=O)NCCc1ccc(Cl)cc1
110 µM | CCCCCCCCCCCC(=O)NCCc1ccc(O)cc1
102 µM | O=C(O)CCC(=O)N1CCc2ccccc21
99 µM | O=C(O)/C=C/C(=O)NCCc1ccc(Br)cc1
81 µM | O=C(O)c1ccccc1C(=O)NCCc1ccc(Br)cc1
80 µM | O=C(O)/C=C/C(=O)NCCc1ccc(O)cc1
78 µM | O=C(O)CCC(=O)NCCc1ccccc1
76 µM | O=C(O)CCCC(=O)NCCc1ccc(F)cc1
75 µM | O=C(O)/C=C/C(=O)NCCc1ccc(F)cc1
73 µM | O=C(O)/C=C/C(=O)NCCc1ccccc1
37 µM | O=C(O)/C=C/C(=O)n1ccc2ccccc21
30 µM | O=C(O)c1ccccc1C(=O)n1ccc2ccccc21
7.4 µM | O=C(O)CCC(=O)n1ccc2c(O)cccc21
